Assays:
[1] = Cytotoxicity against human A549 cells assessed as cell growth at 10 uM after 48 hrs by SRB assay relative to control; assay type: functional; conditions: A549, 48 h, read-out: Activity
[2] = Cytotoxicity against human NCI-H322M cells assessed as cell growth at 10 uM after 48 hrs by SRB assay relative to control; assay type: functional; conditions: read-out: Activity
[3] = Cytotoxicity against human HOP92 cells assessed as cell growth at 10 uM after 48 hrs by SRB assay relative to control; assay type: functional; conditions: HOP-92, 48 h, read-out: Activity
[4] = Aqueous solubility of the compound; assay type: physicochemical
[5] = Cytotoxicity against human NCI-H522 cells assessed as cell growth at 10 uM after 48 hrs by SRB assay relative to control; assay type: functional; conditions: NCI-H522, 48 h, read-out: Activity
[6] = Cytotoxicity against human NCI-H1975 cells assessed as decrease in cell viability after 72 hrs by MTT assay; assay type: functional, cell-based; conditions: NCI-H1975, 72 h
How it was run: (§1)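 Cells kept in RPMI 1640 with 10% FBS at 37 °C, 5% CO2, passaged every 2-3 days; seeded at 5,000-7,000 cells/well and left 24 h. Compounds dissolved in 1% DMSO, diluted in fresh medium to 1, 4, 16 and 32 µM, added in sextuplicate; 72 h exposure. MTT added for 3-4 h, medium removed, DMSO added for 15 min at 37 °C, OD read at 540 nm.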

[7] = Cytotoxicity against human A549 cells assessed as decrease in cell viability after 72 hrs by MTT assay; assay type: functional, cell-based; conditions: A549, 72 h; how it was run: as §1
[8] = Cytotoxicity against human NCI-H23 cells assessed as cell growth at 10 uM after 48 hrs by SRB assay relative to control; assay type: functional; conditions: NCI-H23, 48 h, read-out: Activity
[9] = Cytotoxicity against human NCI-H460 cells assessed as cell growth at 10 uM after 48 hrs by SRB assay relative to control; assay type: functional; conditions: NCI-H460, 48 h, read-out: Activity
[10] = Cytotoxicity against human HCC827 cells assessed as decrease in cell viability after 72 hrs by MTT assay; assay type: functional, cell-based; conditions: HCC827, 72 h; how it was run: as §1
[11] = Cytotoxicity against human HOP62 cells assessed as cell growth at 10 uM after 48 hrs by SRB assay relative to control; assay type: functional; conditions: HOP-62, 48 h, read-out: Activity
[12] = Cytotoxicity against human EKVX cells assessed as cell growth at 10 uM after 48 hrs by SRB assay relative to control; assay type: functional; conditions: read-out: Activity
[13] = Cytotoxicity against human NCI-H226 cells assessed as cell growth at 10 uM after 48 hrs by SRB assay relative to control; assay type: functional; conditions: NCI-H226, 48 h, read-out: Activity
[14] = Cytotoxicity against human NCI-H460 cells assessed as decrease in cell viability after 72 hrs by MTT assay; assay type: functional, cell-based; conditions: NCI-H460, 72 h; how it was run: as §1
[15] = Growth inhibition of human NCI-H460 cells after 48 hrs by SRB assay; assay type: functional; conditions: NCI-H460, 48 h
[16] = Growth inhibition of human EKVX cells after 48 hrs by SRB assay; assay type: functional
[17] = Growth inhibition of human NCI-H522 cells after 48 hrs by SRB assay; assay type: functional; conditions: NCI-H522, 48 h
[18] = Growth inhibition of human NCI-H226 cells after 48 hrs by SRB assay; assay type: functional; conditions: NCI-H226, 48 h
[19] = Growth inhibition of human HOP62 cells after 48 hrs by SRB assay; assay type: functional; conditions: HOP-62, 48 h
[20] = Growth inhibition of human HOP92 cells after 48 hrs by SRB assay; assay type: functional; conditions: HOP-92, 48 h
[21] = Growth inhibition of human NCI-H23 cells after 48 hrs by SRB assay; assay type: functional; conditions: NCI-H23, 48 h
[22] = Growth inhibition of human NCI-H322M cells after 48 hrs by SRB assay; assay type: functional
[23] = Growth inhibition of human A549 cells after 48 hrs by SRB assay; assay type: functional; conditions: A549, 48 h

| SMILES | growth at 10 µM [1] | growth at 10 µM [2] | growth at 10 µM [3] | solubility [4] | growth at 10 µM [5] | IC50 [6] | IC50 [7] | growth at 10 µM [8] | growth at 10 µM [9] | IC50 [10] | growth at 10 µM [11] | growth at 10 µM [12] | growth at 10 µM [13] | IC50 [14] | also measured |
| --- | --- | --- | --- | --- | --- | --- | --- | --- | --- | --- | --- | --- | --- | --- | --- |
| S=c1n(Cc2ccc3ccccc3c2)c2ccccc2n1Cc1ccc2ccccc2c1 | 87.6% | 92.6% | 83.4% | < 500 µg/mL | 88.2% | > 30000 nM | > 30000 nM | 93.1% | 69.8% | > 30000 nM | 81.9% | 93.1% | 73.5% | > 30000 nM |  |
| CCc1n(Cc2ccc3ccccc3c2)c2ccccc2[n+]1Cc1ccc2ccccc2c1.[Br-] | 74.2% | 90.7% | 21.9% | < 500 µg/mL | 12.1% | < 1000 nM | 3000 nM | 28.8% | 53.6% | 4000 nM | 81.3% | 76.7% | 64.9% | 3000 nM |  |
| CCCCc1n(Cc2ccc3ccccc3c2)c2ccccc2[n+]1Cc1ccc2ccccc2c1.[Br-] | -72.3% | -82.2% | -70.7% | < 500 µg/mL | -77.2% | < 1000 nM | 2000 nM | -83.9% | -81.1% | 2000 nM | -76.8% | -84.6% | -72.7% | 2000 nM | GI50 [15]: 436 nM; GI50 [16]: 1170 nM; GI50 [17]: 289 nM; TGI [17]: 1350 nM; GI50 [18]: 1080 nM; GI50 [19]: 1050 nM; TGI [19]: 2550 nM; GI50 [20]: 298 nM; TGI [20]: 1350 nM; GI50 [21]: 371 nM; TGI [21]: 1700 nM; GI50 [22]: 1220 nM; TGI [22]: 2570 nM; GI50 [23]: 1040 nM; TGI [23]: 2420 nM |
| Cc1n(Cc2ccc3ccccc3n2)c2ccccc2[n+]1Cc1ccc2ccccc2n1.[Cl-] | 87.9% | 94.9% | 52% | 1100 µg/mL | 56.6% | 2000 nM | 9000 nM | 75.8% | 95.8% | 7000 nM | 82.7% | 102% | 89.6% | 3000 nM |  |
| COCCc1n(Cc2ccc3ccccc3c2)c2ccccc2[n+]1Cc1ccc2ccccc2c1.[Br-] | 4.72% | 5.25% | -53.1% | < 500 µg/mL | -54.4% | 2000 nM | 3000 nM | -24.3% | -65.3% | 3000 nM | -19.1% | 4.7% | -7.12% | 3000 nM |  |
| COCCOCCOCc1n(Cc2ccc3ccccc3c2)c2ccccc2[n+]1Cc1ccc2ccccc2c1.[Br-] | 33.1% | 40.5% | -32.1% | 700 µg/mL | -16.6% | 3000 nM | 5000 nM | 5.56% | 10.3% | 5000 nM | 17.1% | 47.4% | 17.2% | 3000 nM |  |
| O=c1n(Cc2ccc3ccccc3c2)c2ccccc2n1Cc1ccc2ccccc2c1 | 85.2% | 81.6% | 79.9% | < 500 µg/mL | 73.4% | 19000 nM | > 30000 nM | 77.7% | 74.6% | > 30000 nM | 62.8% | 79.5% | 83.9% | > 30000 nM |  |
| COC(=O)CCc1n(Cc2ccc3ccccc3c2)c2ccccc2[n+]1Cc1ccc2ccccc2c1.[Br-] | 38.3% | 36.6% | -34.4% | < 500 µg/mL | -29.4% | 2000 nM | 8000 nM | -7.39% | 6.29% | 4000 nM | 19% | 42.1% | 17.7% | 4000 nM |  |
| COCCOCCOCc1n(Cc2ccc3ccccc3n2)c2ccccc2[n+]1Cc1ccc2ccccc2n1.[Cl-] | 39.4% | 47.4% | -22.1% | 42200 µg/mL | -1.7% | < 1000 nM | 9000 nM | 12.8% | 16.5% | 4000 nM | 20.8% | 71.6% | 37.9% | 4000 nM |  |
| [Br-].c1ccc2cc(Cn3c[n+](Cc4ccc5ccccc5c4)c4ccccc43)ccc2c1 | 30.9% | 34.6% | -27.6% | < 500 µg/mL | -28.8% | 3000 nM | 5000 nM | -0.74% | -34.2% | 3000 nM | 3.98% | 13.9% | 19.6% | 3000 nM | GI50 [15]: 1350 nM; TGI [15]: 2910 nM; GI50 [16]: 1470 nM; TGI [16]: 2950 nM; GI50 [17]: 1250 nM; TGI [17]: 2820 nM; GI50 [18]: 1460 nM; TGI [18]: 3250 nM; GI50 [19]: 1540 nM; TGI [19]: 2980 nM; GI50 [20]: 192 nM; LC50 [20]: 4930 nM; TGI [20]: 1570 nM; GI50 [21]: 1050 nM; TGI [21]: 2510 nM; GI50 [22]: 1490 nM; TGI [22]: 2890 nM; GI50 [23]: 1870 nM; LC50 [23]: 8010 nM; TGI [23]: 3880 nM |
| CCCCCCCc1n(Cc2ccc3ccccc3c2)c2ccccc2[n+]1Cc1ccc2ccccc2c1.[Br-] | -77.5% | -86% | -84.4% | < 500 µg/mL | -81.1% | < 1000 nM | < 1000 nM | -76.9% | -73% | < 1000 nM | -70.6% | -73.5% | -70.8% | < 1000 nM |  |
| CCCc1n(Cc2ccc3ccccc3c2)c2ccccc2[n+]1Cc1ccc2ccccc2c1.[Br-] | -19.4% | 4.72% | -48.1% | < 500 µg/mL | -60.1% | < 1000 nM | 2000 nM | -12.9% | -76.1% | < 1000 nM | -55.4% | -4.84% | -4.44% | 2000 nM | GI50 [15]: 337 nM; TGI [15]: 1360 nM; GI50 [16]: 653 nM; TGI [16]: 2330 nM; GI50 [17]: 300 nM; TGI [17]: 1050 nM; GI50 [18]: 373 nM; TGI [18]: 1800 nM; GI50 [19]: 537 nM; TGI [19]: 2030 nM; GI50 [20]: 192 nM; TGI [20]: 911 nM; GI50 [21]: 354 nM; TGI [21]: 1600 nM; GI50 [22]: 1040 nM; TGI [22]: 2310 nM; GI50 [23]: 619 nM; LC50 [23]: 5090 nM; TGI [23]: 2040 nM |
| OCCCc1n(Cc2ccc3ccccc3n2)c2ccccc2[n+]1Cc1ccc2ccccc2n1.[Cl-] | 93.2% | 91.7% | 47.9% | < 500 µg/mL | 60% | 7000 nM | 25000 nM | 75% | 91.8% | 17000 nM | 87.5% | 97.8% | 79.8% | 11000 nM |  |
